Measurements published in ChEMBL document CHEMBL1139455, “Three-dimensional quantitative structure-activity relationship modeling of cocaine binding by a novel human monoclonal antibody” (J Med Chem, 2004).
pKd, pKi: −log10 of the molar value.

Key:
[1] = test system: Monoclonal antibody (mAb) 2E2; test: Binding affinity against human monoclonal antibody (mAb) 2E2 relative to cocaine by ELISA method.
Outline: (§1)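 Competition ELISA with human mAb 2E2 (from SCID mouse ascites, partially purified by sodium sulfate precipitation and protein A chromatography). Detection with biotinylated goat anti-human IgG (γ-chain-specific). IC50 obtained by three-parameter logistic fit. RBA is the competitor IC50 divided by the cocaine IC50. Values are averages of three or more independent experiments, each done in duplicate.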

[2] = test system: Monoclonal antibody (mAb) 2E2; test: Relative binding affinity against human monoclonal antibody (mAb) 2E2 compared to cocaine
[3] = biological target: Monoclonal antibody (mAb) 2E2; test: Relative binding affinity against human monoclonal antibody 2E2 compared to [3H]cocaine
Outline: (§2)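 Radioligand competition with 1 nM [3H]-cocaine diluted with 14 nM unlabeled cocaine and 0.4 nM mAb 2E2, against varying unlabeled competitor. Separation was by double-antibody precipitation (goat anti-human Fc) and read by scintillation counting. Duplicate data were fitted to a three-parameter logistic equation for IC50. RBA is the Ki of the compound divided by the Ki of cocaine. Three repeats were run.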

[4] = test system: Monoclonal antibody (mAb) 2E2; test: Relative binding affinity for human monoclonal antibody (mAb) 2E2
[5] = biological target: Monoclonal antibody (mAb) 2E2; test: Dissociation Constant for human monoclonal antibody 2E2 with [3H]cocaine
Outline: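 Saturation binding of [3H]-cocaine to mAb 2E2. Bound ligand was separated by double-antibody precipitation, using goat anti-human Fc as the first antibody, and counted by liquid scintillation. Kd was fitted from counts per minute against total cocaine concentration to a binding isotherm. Points are averages of duplicates. Each experiment was run three times.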

[6] = biological target: Monoclonal antibody (mAb) 2E2; test: Binding affinity towards human monoclonal antibody 2E2 using [3H]cocaine; outline: as §2
[7] = test system: Monoclonal antibody (mAb) 2E2; test: Binding affinity against human monoclonal antibody (mAb) 2E2 by ELISA; outline: as §1

Row | SMILES | relative binding affinity (RBA) [1] | also measured
1 | O=C(O[C@H]1CC2CCC(N2)[C@H]1C(=O)O)c1ccccc1 (some centres undefined) | 120 | 
2 | CN1C2CCC1CC(O)C2 (centres undefined) | 91000 | 
3 | COC(=O)C1C2CCC(C[C@@H]1c1ccc(C)cc1)N2C (single isomer, unassigned) | 14 | 
4 | CN1C2CCC1[C@@H](C(=O)O)[C@@H](OC(=O)c1ccccc1)C2 (some centres undefined) | 9.8 | relative binding affinity (RBA) [2]: 12; pKi [3]: 7.37
5 | COC(=O)[C@H]1[C@@H](c2ccc(F)cc2)C[C@H]2CC[C@H]1N2C | 19 | 
6 | COC(=O)[C@@H]1C2CC[C@H](C[C@@H]1c1ccccc1)N2C | 29 | 
7 | CCOC(=O)[C@@H]1C2C(C)CC(C[C@@H]1OC(=O)c1ccccc1)N2C (some centres undefined) | 0.21 | 
8 | COC(=O)[C@@H]1C2CCC(C[C@@H]1O)N2C (some centres undefined) | 2500 | relative binding affinity (RBA) [2]: 1500; pKi [3]: 5.28
9 | C[N+]1([O-])[C@@H]2CC[C@H]1C[C@@H](OC(=O)C(CO)c1ccccc1)C2 (some centres undefined) | 90000 | 
10 | CCCOC(=O)[C@@H]1C2CCC(C[C@@H]1OC(=O)c1ccccc1)N2C (some centres undefined) | 0.23 | 
11 | C[N+]1([O-])C2CC(OC(=O)[C@H](CO)c3ccccc3)CC1C1OC12 (some centres undefined) | 130000 | 
12 | CN(C)C(=O)[C@@H]1C2CCC(C[C@@H]1OC(=O)c1ccccc1)N2C (some centres undefined) | 7.4 | 
13 | CN1[C@@H]2C[C@@H](OC(=O)[C@H](CO)c3ccccc3)C[C@H]1[C@@H]1O[C@H]12 | 49000 | 
14 | CN1C2CCC1[C@@H](C(=O)O)[C@@H](OC(=O)c1cccc(O)c1)C2 (some centres undefined) | 32 | 
15 | CN1C2CCC1[C@@H](C(=O)O)[C@@H](OC(=O)c1ccc(O)cc1)C2 (some centres undefined) | 36 | 
16 | CN1C2CCC1[C@@H](C(=O)Oc1ccccc1)[C@@H](c1ccc(Cl)cc1)C2 (some centres undefined) | 1.7 | 
17 | C[N+]1(C)[C@@H]2C[C@@H](OC(=O)[C@H](CO)c3ccccc3)C[C@H]1[C@@H]1O[C@@H]12 | 5900 | 

Row | SMILES | relative binding affinity (RBA) [1] | also measured
18 | COC(=O)[C@@H]1C2CCC(C[C@@H]1c1ccc(Cl)c(Cl)c1)N2C (some centres undefined) | 8.5 | 
19 | COC(=O)[C@@H]1C2CCC(C[C@@H]1OC(=O)c1ccccc1)N2 (some centres undefined) | 4.3 | 
20 | CNC(=O)[C@@H]1C2CCC(C[C@@H]1OC(=O)c1ccccc1)N2C (some centres undefined) | 29 | 
21 | COC(=O)[C@H]1C2CCC(C[C@@H]1OC(=O)c1ccccc1)N2 (stereo in doubt; 36) | 1100 | 
22 | CCCC[N+]1(C)C2CC(OC(=O)[C@H](CO)c3ccccc3)CC1C1OC12 (some centres undefined) | 3700 | 
23 | CCOC(=O)[C@@H]1C2CCC(C[C@@H]1OC(=O)c1ccccc1)N2C (some centres undefined) [COCAETHYLENE] | 0.74 | relative binding affinity (RBA) [2]: 0.97; pKi [3]: 8.47
24 | CON(C)C(=O)[C@@H]1C2CCC(C[C@@H]1OC(=O)c1ccccc1)N2C (some centres undefined) | 21 | 
25 | COC(=O)[C@H]1C2CCC(C[C@@H]1OC(=O)c1ccccc1)N2 (stereo in doubt) | 1800 | 
26 | CN1C2CCC1[C@@H](C(N)=O)[C@@H](OC(=O)c1ccccc1)C2 (some centres undefined) | 22 | 
27 | COC(=O)C1C2CC[C@H](C[C@@H]1c1ccc(Cl)cc1)N2C (some centres undefined) | 9.3 | 
28 | COC(=O)[C@@H]1C2CCC(C[C@@H]1c1ccc(I)cc1)N2C (some centres undefined) | 4.5 | 
29 | CN1C2CCC1[C@@H](C(=O)O)[C@@H](O)C2 (some centres undefined) | 28000 | relative binding affinity (RBA) [2]: 28000; pKi [3]: 4.02
30 | COC(=O)[C@@H]1C2CCC(C[C@@H]1OC(=O)c1cccc(O)c1)N2C (some centres undefined) | 8.4 | 
31 | COC(=O)[C@H]1[C@@H](OC(=O)c2ccccc2)C[C@@H]2CC[C@H]1N2C [COCAINE] |  | relative binding affinity (RBA) [4]: 1; pKd [5]: 8.36; pKi [6]: 8.46; relative binding affinity (RBA) [7]: 1
32 | COC(=O)C1=CCC2CCC1N2C (centres undefined) | 21000 | 
33 | CN1C2CC(OC(=O)[C@](O)(CO)c3ccccc3)CC1C1OC12 (some centres undefined) | 59000 | 
